Data as given in ChEMBL document CHEMBL1138525 (J Med Chem, 2009).
pEC50, pIC50: −log10 of the molar value. Active and inactive are the calls of the source. No cut-off for these calls is given here.

How the values were obtained:
[1] = test system: P2Y purinoceptor 2 (Homo sapiens), P41231 [UNDEFINED MUTATION]; assay: Ratio of EC50 for N-terminal HA epitope-tagged human P2Y2 receptor C278S mutant to EC50 for wild type 3 human P2Y2 receptor
[2] = target: T1, P2Y purinoceptor 2 (Homo sapiens, UniProt P41231, C278S); assay: Agonist activity at N-terminal HA epitope-tagged human P2Y2 receptor C278S mutant expressed in human 1321N1 cells assessed as increase in intracellular calcium level; assay type: functional, cell-based
Method in brief: (§1)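 1321N1 astrocytoma cells stably expressing mutant receptor (retroviral transfection, G418 selection), loaded with Oregon Green BAPTA-1/AM in Krebs-HEPES pH 7.4 for 1 h at room temperature. Plated at 150000 cells/well and held 20 min at 28 °C in the dark. Efficacy relative to 100 µM carbachol.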

[3] = test system: P2Y purinoceptor 2 (Homo sapiens), P41231 [S296A]; assay: Agonist activity at N-terminal HA epitope-tagged human P2Y2 receptor S296A mutant expressed in human 1321N1 cells assessed as increase in intracellular calcium level relative to carbachol; assay type: functional, cell-based
Method in brief: (§2)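 Retrovirally transduced stable 1321N1 astrocytoma lines (wild-type lines of differing expression, or mutants) in suspension, loaded with Oregon Green BAPTA-1/AM for 1 h at room temperature. Cells were plated at 150000 per well in Krebs-HEPES pH 7.4 and held 20 min at 28 °C in the dark. Agonist was then injected, with fluorescence read at ex 485/em 520 nm for 60 × 0.4 s.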

[4] = target: P2Y purinoceptor 2 (Homo sapiens, UniProt P41231, S296A); assay: Agonist activity at N-terminal HA epitope-tagged human P2Y2 receptor S296A mutant expressed in human 1321N1 cells assessed as increase in intracellular calcium level; assay type: functional, cell-based
Method in brief: (§3)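 Retrovirally transduced stable 1321N1 astrocytoma lines (wild-type lines of differing expression, or mutants) in suspension, loaded with Oregon Green BAPTA-1/AM for 1 h at room temperature. Cells were plated at 150000 per well in Krebs-HEPES pH 7.4 and held 20 min at 28 °C in the dark.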

[5] = target: T2, P2Y purinoceptor 2 (Homo sapiens, UniProt P41231); assay: Agonist activity at N-terminal HA epitope-tagged wild type 3 human P2Y2 receptor expressed in human 1321N1 cells assessed as increase in intracellular calcium level relative to carbachol; assay type: functional, cell-based; method in brief: as §2
[6] = target: T2, P2Y purinoceptor 2; assay: Agonist activity at N-terminal HA epitope-tagged wild type 3 human P2Y2 receptor expressed in human 1321N1 cells assessed as increase in intracellular calcium level; assay type: functional, cell-based; method in brief: as §3
[7] = target: T2, P2Y purinoceptor 2; assay: Agonist activity at N-terminal HA epitope-tagged wild type 4 human P2Y2 receptor expressed in human 1321N1 cells assessed as increase in intracellular calcium level; assay type: functional, cell-based; method in brief: as §3
[8] = target: T3, P2Y purinoceptor 2 (Homo sapiens, UniProt P41231, Y114A); assay: Agonist activity at N-terminal HA epitope-tagged human P2Y2 receptor Y114A mutant expressed in human 1321N1 cells assessed as increase in intracellular calcium level; assay type: functional, cell-based; method in brief: as §1
[9] = target: T2, P2Y purinoceptor 2; assay: Agonist activity at N-terminal HA epitope-tagged wild type 4 human P2Y2 receptor expressed in human 1321N1 cells assessed as increase in intracellular calcium level relative to carbachol; assay type: functional, cell-based; method in brief: as §2
[10] = test system: P2Y purinoceptor 2 (Homo sapiens), P41231 [Y114A]; assay: Agonist activity at N-terminal HA epitope-tagged human P2Y2 receptor Y114A mutant expressed in human 1321N1 cells assessed as increase in intracellular calcium level relative to carbachol; assay type: functional, cell-based; method in brief: as §2
[11] = target: T4, P2Y purinoceptor 2 (Homo sapiens, UniProt P41231, R177A/R180A); assay: Agonist activity at N-terminal HA epitope-tagged human P2Y2 receptor R177A_R180A double mutant expressed in human 1321N1 cells assessed as increase in intracellular calcium level; assay type: functional, cell-based; method in brief: as §1
[12] = test system: P2Y purinoceptor 2 (Homo sapiens), P41231 [R177A,R180A]; assay: Agonist activity at N-terminal HA epitope-tagged human P2Y2 receptor R177A_R180A double mutant expressed in human 1321N1 cells assessed as increase in intracellular calcium level relative to carbachol; assay type: functional, cell-based; method in brief: as §2
[13] = target: P2Y purinoceptor 2 (Homo sapiens, UniProt P41231, R177A); assay: Agonist activity at N-terminal HA epitope-tagged human P2Y2 receptor R177A mutant expressed in human 1321N1 cells assessed as increase in intracellular calcium level; assay type: functional, cell-based; method in brief: as §1
[14] = test system: P2Y purinoceptor 2 (Homo sapiens), P41231 [R177A]; assay: Agonist activity at N-terminal HA epitope-tagged human P2Y2 receptor R177A mutant expressed in human 1321N1 cells assessed as increase in intracellular calcium level relative to carbachol; assay type: functional, cell-based; method in brief: as §2
[15] = target: P2Y purinoceptor 2 (Homo sapiens, UniProt P41231, R180A); assay: Agonist activity at N-terminal HA epitope-tagged human P2Y2 receptor R180A mutant expressed in human 1321N1 cells assessed as increase in intracellular calcium level; assay type: functional, cell-based; method in brief: as §1
[16] = test system: P2Y purinoceptor 2 (Homo sapiens), P41231 [R180A]; assay: Agonist activity at N-terminal HA epitope-tagged human P2Y2 receptor R180A mutant expressed in human 1321N1 cells assessed as increase in intracellular calcium level relative to carbachol; assay type: functional, cell-based; method in brief: as §2
[17] = target: P2Y purinoceptor 2 (Homo sapiens, UniProt P41231, R272A); assay: Agonist activity at N-terminal HA epitope-tagged human P2Y2 receptor R272A mutant expressed in human 1321N1 cells assessed as increase in intracellular calcium level; assay type: functional, cell-based; method in brief: as §1
[18] = target: T5, P2Y purinoceptor 2 (Homo sapiens, UniProt P41231, Y118A); assay: Agonist activity at N-terminal HA epitope-tagged human P2Y2 receptor Y118A mutant expressed in human 1321N1 cells assessed as increase in intracellular calcium level; assay type: functional, cell-based; method in brief: as §1
[19] = target: P2Y purinoceptor 2 (Homo sapiens, UniProt P41231, R194H); assay: Agonist activity at N-terminal HA epitope-tagged human P2Y2 receptor R194H mutant expressed in human 1321N1 cells assessed as increase in intracellular calcium level; assay type: functional, cell-based; method in brief: as §1
[20] = test system: P2Y purinoceptor 2 (Homo sapiens), P41231 [R194H]; assay: Agonist activity at N-terminal HA epitope-tagged human P2Y2 receptor R194H mutant expressed in human 1321N1 cells assessed as increase in intracellular calcium level relative to carbachol; assay type: functional, cell-based; method in brief: as §2
[21] = target: T6, P2Y purinoceptor 2 (Homo sapiens, UniProt P41231, Y198A); assay: Agonist activity at N-terminal HA epitope-tagged human P2Y2 receptor Y198A mutant expressed in human 1321N1 cells assessed as increase in intracellular calcium level; assay type: functional, cell-based; method in brief: as §1
[22] = test system: P2Y purinoceptor 2 (Homo sapiens), P41231 [Y198A]; assay: Agonist activity at N-terminal HA epitope-tagged human P2Y2 receptor Y198A mutant expressed in human 1321N1 cells assessed as increase in intracellular calcium level relative to carbachol; assay type: functional, cell-based; method in brief: as §2
[23] = test system: P2Y purinoceptor 2 (Homo sapiens), P41231 [C278S]; assay: Agonist activity at N-terminal HA epitope-tagged human P2Y2 receptor C278S mutant expressed in human 1321N1 cells assessed as increase in intracellular calcium level relative to carbachol; assay type: functional, cell-based; method in brief: as §2
[24] = test system: P2Y purinoceptor 2 (Homo sapiens), P41231 [R272A]; assay: Agonist activity at N-terminal HA epitope-tagged human P2Y2 receptor R272A mutant expressed in human 1321N1 cells assessed as increase in intracellular calcium level up to 300 uM relative to carbachol; assay type: functional, cell-based; method in brief: as §2
[25] = test system: P2Y purinoceptor 2 (Homo sapiens), P41231 [Y118A]; assay: Agonist activity at N-terminal HA epitope-tagged human P2Y2 receptor Y118A mutant expressed in human 1321N1 cells assessed as increase in intracellular calcium level relative to carbachol; assay type: functional, cell-based; method in brief: as §2
[26] = test system: P2Y purinoceptor 2 (Homo sapiens), P41231 [UNDEFINED MUTATION]; assay: Ratio of efficacy for N-terminal HA epitope-tagged human P2Y2 receptor R194H mutant to efficacy for wild type 3 human P2Y2 receptor
[27] = target: T1, P2Y purinoceptor 2; assay: Antagonist activity at N-terminal HA epitope-tagged human P2Y2 receptor C278S mutant expressed in human 1321N1 cells assessed as inhibition of UTP-induced calcium mobilization; assay type: functional, cell-based
Method in brief: (§4)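 1321N1 cells expressing wild-type or mutant receptor were dye-loaded with Oregon Green BAPTA-1/AM in Krebs-HEPES pH 7.4. Antagonist was preincubated for 20 min at 28 °C in the dark. Cells were then stimulated with UTP at a concentration giving 80-90% of maximal response. Calcium fluorescence read at 520 nm (excitation 485 nm).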

[28] = target: T2, P2Y purinoceptor 2; assay: Antagonist activity at N-terminal HA epitope-tagged wild type 3 human P2Y2 receptor expressed in human 1321N1 cells assessed as inhibition of UTP-induced calcium mobilization; assay type: functional, cell-based; method in brief: as §4
[29] = target: T3, P2Y purinoceptor 2; assay: Antagonist activity at N-terminal HA epitope-tagged human P2Y2 receptor Y114A mutant expressed in human 1321N1 cells assessed as inhibition of UTP-induced calcium mobilization; assay type: functional, cell-based; method in brief: as §4
[30] = test system: P2Y purinoceptor 2 (Homo sapiens), P41231 [UNDEFINED MUTATION]; assay: Ratio of IC50 for N-terminal HA epitope-tagged human P2Y2 receptor C278S mutant to IC50 for wild type 3 human P2Y2 receptor
[31] = target: T4, P2Y purinoceptor 2; assay: Antagonist activity at N-terminal HA epitope-tagged human P2Y2 receptor R177A_R180A double mutant expressed in human 1321N1 cells assessed as inhibition of UTP-induced calcium mobilization; assay type: functional, cell-based; method in brief: as §4
[32] = test system: P2Y purinoceptor 2 (Homo sapiens), P41231 [R177A]; assay: Antagonist activity at N-terminal HA epitope-tagged human P2Y2 receptor R177A mutant expressed in human 1321N1 cells assessed as inhibition of UTP-induced calcium mobilization; assay type: functional, cell-based; conditions: concentration not given here
[33] = test system: P2Y purinoceptor 2 (Homo sapiens), P41231 [R180A]; assay: Antagonist activity at N-terminal HA epitope-tagged human P2Y2 receptor R180A mutant expressed in human 1321N1 cells assessed as inhibition of UTP-induced calcium mobilization; assay type: functional, cell-based; conditions: concentration not given here
[34] = target: T5, P2Y purinoceptor 2; assay: Antagonist activity at N-terminal HA epitope-tagged human P2Y2 receptor Y118A mutant expressed in human 1321N1 cells assessed as inhibition of UTP-induced calcium mobilization; assay type: functional, cell-based; method in brief: as §4
[35] = target: T6, P2Y purinoceptor 2; assay: Antagonist activity at N-terminal HA epitope-tagged human P2Y2 receptor Y198A mutant expressed in human 1321N1 cells assessed as inhibition of UTP-induced calcium mobilization; assay type: functional, cell-based; method in brief: as §4

T2 sequence (P41231 whole entry): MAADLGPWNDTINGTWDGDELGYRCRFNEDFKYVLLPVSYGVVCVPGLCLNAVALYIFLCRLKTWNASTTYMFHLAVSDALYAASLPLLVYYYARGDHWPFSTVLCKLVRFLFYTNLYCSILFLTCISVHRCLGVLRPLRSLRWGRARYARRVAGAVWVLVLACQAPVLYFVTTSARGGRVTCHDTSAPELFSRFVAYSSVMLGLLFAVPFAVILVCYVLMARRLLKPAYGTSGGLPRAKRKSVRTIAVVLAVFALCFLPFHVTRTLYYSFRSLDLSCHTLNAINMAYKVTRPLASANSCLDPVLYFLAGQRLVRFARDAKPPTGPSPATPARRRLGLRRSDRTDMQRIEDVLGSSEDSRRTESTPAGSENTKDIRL
Sequence of P2Y purinoceptor 2 (Homo sapiens), P41231 [UNDEFINED MUTATION] (P41231 whole entry, looked up, stated change not applied): as the sequence (P41231 whole entry) above
Sequence of P2Y purinoceptor 2 (Homo sapiens), P41231 [R177A] (P41231 whole entry R177A): as the sequence (P41231 whole entry) above, with R177A counted along it
T6 sequence (P41231 whole entry Y198A): as the sequence (P41231 whole entry) above, with Y198A counted along it
Sequence of P2Y purinoceptor 2 (Homo sapiens), P41231 [R180A] (P41231 whole entry R180A): as the sequence (P41231 whole entry) above, with R180A counted along it
T1 sequence (P41231 whole entry C278S): as the sequence (P41231 whole entry) above, with C278S counted along it
T3 sequence (P41231 whole entry Y114A): as the sequence (P41231 whole entry) above, with Y114A counted along it
T4 sequence (P41231 whole entry R177A/R180A): as the sequence (P41231 whole entry) above, with R177A, R180A counted along it
T5 sequence (P41231 whole entry Y118A): as the sequence (P41231 whole entry) above, with Y118A counted along it
Sequence of P2Y purinoceptor 2 (Homo sapiens, UniProt P41231, R177A) (P41231 whole entry R177A): as the sequence (P41231 whole entry) above, with R177A counted along it
Sequence of P2Y purinoceptor 2 (Homo sapiens), P41231 [Y198A] (P41231 whole entry Y198A): as the sequence (P41231 whole entry) above, with Y198A counted along it
Sequence of P2Y purinoceptor 2 (Homo sapiens, UniProt P41231, R180A) (P41231 whole entry R180A): as the sequence (P41231 whole entry) above, with R180A counted along it
Sequence of P2Y purinoceptor 2 (Homo sapiens), P41231 [C278S] (P41231 whole entry C278S): as the sequence (P41231 whole entry) above, with C278S counted along it
Sequence of P2Y purinoceptor 2 (Homo sapiens), P41231 [Y114A] (P41231 whole entry Y114A): as the sequence (P41231 whole entry) above, with Y114A counted along it
Sequence of P2Y purinoceptor 2 (Homo sapiens), P41231 [R177A,R180A] (P41231 whole entry R177A/R180A): as the sequence (P41231 whole entry) above, with R177A, R180A counted along it
Sequence of P2Y purinoceptor 2 (Homo sapiens), P41231 [R272A] (P41231 whole entry R272A): as the sequence (P41231 whole entry) above, with R272A counted along it
Sequence of P2Y purinoceptor 2 (Homo sapiens, UniProt P41231, R272A) (P41231 whole entry R272A): as the sequence (P41231 whole entry) above, with R272A counted along it
Sequence of P2Y purinoceptor 2 (Homo sapiens), P41231 [R194H] (P41231 whole entry R194H): as the sequence (P41231 whole entry) above, with R194H counted along it
Sequence of P2Y purinoceptor 2 (Homo sapiens, UniProt P41231, R194H) (P41231 whole entry R194H): as the sequence (P41231 whole entry) above, with R194H counted along it
Sequence of P2Y purinoceptor 2 (Homo sapiens), P41231 [Y118A] (P41231 whole entry Y118A): as the sequence (P41231 whole entry) above, with Y118A counted along it
Sequence of P2Y purinoceptor 2 (Homo sapiens), P41231 [S296A] (P41231 whole entry S296A): as the sequence (P41231 whole entry) above, with S296A counted along it
Sequence of P2Y purinoceptor 2 (Homo sapiens, UniProt P41231, S296A) (P41231 whole entry S296A): as the sequence (P41231 whole entry) above, with S296A counted along it

## Nc1ncnc2c1ncn2[C@@H]1O[C@H](COP(=O)(O)OP(=O)(O)OP(=O)(O)OP(=O)(O)OC[C@H]2O[C@@H](n3cnc4c(N)ncnc43)[C@H](O)[C@@H]2O)[C@@H](O)[C@H]1O [DIADENOSINE TETRAPHOSPHATE]
[1]
  Ratio EC50: 560
[2]
  pEC50: 4.09
[3]
  Efficacy: 12%
[4]
  pEC50: < 3.52
[5]
  Efficacy: 68%
[6]
  pEC50: 6.84
[7]
  pEC50: 6.78
[8]
  pEC50: 6.77
[9]
  Efficacy: 100%
[10]
  Efficacy: 128%
[11]
  pEC50: 6.18
[12]
  Efficacy: 98%
[13]
  pEC50: 5.91
[14]
  Efficacy: 86%
[15]
  pEC50: 6.37
[16]
  Efficacy: 68%
[17]
  pEC50: 3.13
[18]
  pEC50: 6.46
[19]
  pEC50: 6.73
[20]
  Efficacy: 149%
[21]
  pEC50: 6.47
[22]
  Efficacy: 117%
[23]
  Efficacy: inactive
[24]
  Efficacy: inactive
[25]
  Efficacy: 15%
[26]
  Ratio efficacy: 2

## Nc1c(S(=O)(=O)O)cc(Nc2ccc(Nc3nc(Cl)nc(Nc4cccc(S(=O)(=O)O)c4)n3)c(S(=O)(=O)O)c2)c2c1C(=O)c1ccccc1C2=O [RB 2]
[27]
  pIC50: 5.98
[28]
  pIC50: 5.79
[29]
  pIC50: < 4.00
[30]
  Ratio IC50: 0.6
[31]
  pIC50: 4.73
[32]
  inhibition: 55%
[33]
  inhibition: 55%
[34]
  pIC50: 5.80
[35]
  pIC50: 5.03
